In ChEMBL document CHEMBL2440044, “Synthesis and anti-tumor activity of carbohydrate analogues of the tetrahydrofuran containing acetogenins” (Bioorg Med Chem, 2013):

Legend:
Type in all cases: functional, cell-based
HeLa = test: Cytotoxicity against human HeLa cells after 48 hrs by Cell titer Glo assay
How it was run: (§1)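 Cells grown in medium with 10% FBS and penicillin-streptomycin: DMEM for HeLa, MDA-MB231 and PC-3, RPMI for Jurkat. Compounds were taken from 20 mM DMSO stocks and serially diluted in medium at 37 °C. Cells were exposed for 48 h. Viability was read as ATP luminescence and normalized to untreated control (% viability). IC50 came from dose-response curve fits; each was run three times and given as mean ± SD.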

MDA-MB-231 = test: Cytotoxicity against human MDA-MB-231 cells after 48 hrs by Cell titer Glo assay; conditions: MDA-MB-231, 48 h; how it was run: as §1
Jurkat = test: Cytotoxicity against human Jurkat cells after 48 hrs by Cell titer Glo assay; how it was run: as §1
PC-3 = test: Cytotoxicity against human PC3 cells after 48 hrs by Cell titer Glo assay; conditions: PC-3, 48 h; how it was run: as §1

| Structure (SMILES) | IC50 (HeLa) [µM] | IC50 (MDA-MB-231) [µM] | IC50 (Jurkat) [µM] | IC50 (PC-3) [µM] |
| --- | --- | --- | --- | --- |
| CCCCCCCCCCCO[C@H]1[C@@H](O)[C@@H](CO)O[C@@H](OCCCCCCCCCCCC[C@@H](O)CC2=C[C@H](C)OC2=O)[C@@H]1O | 50.3 | 73.5 | 78.2 |  |
| CCCCCCCCCCCOC[C@H]1O[C@H](OCCCCCCCCCCCC[C@@H](O)CC2=C[C@H](C)OC2=O)C[C@@H](O)[C@@H]1O | 16.3 | 16.8 | 13.3 | 44 |
| CCCCCCCCCCCOC[C@H]1O[C@H](OCCCCCCCCCCCC[C@@H](O)CC2=C[C@H](C)OC2=O)[C@@H](O)[C@@H](O)[C@@H]1O | 15.2 | 21.2 | 10.1 | 32.6 |
| CCCCCCCCCCCOC[C@@H]1CC[C@H](O)[C@@H](OCCCCCCCCCCCC[C@@H](O)CC2=C[C@H](C)OC2=O)O1 | 13.9 | 21.8 | 10.7 | 28.7 |
| CCCCCCCCCCCC[C@@H](O)[C@H]1CC[C@H]([C@H](O)CCCCC[C@@H](O)CCCCCCC2=C[C@H](C)OC2=O)O1 | 21 | 34.2 | 17.8 | 43.1 |
| CCCCCCCCCCCOC[C@@H]1C[C@H](O)[C@H](O)[C@@H](OCCCCCCCCCCCC[C@@H](O)CC2=C[C@H](C)OC2=O)O1 | 23.3 | 36.7 | 19.7 | 52.8 |
